Active and inactive are the calls of the source. No cut-off for these calls is given here.
What was measured:
[1] = Tmax in Sprague-Dawley rat at 10 mg/kg, ip administered as single dose by LC-MS/MS analysis; assay type: ADME, organism-based; conditions: in vivo
[2] = Cmax in Sprague-Dawley rat at 10 mg/kg, po administered as single dose by LC-MS/MS analysis; assay type: ADME, organism-based; design: dose 10 mg/kg, route oral; conditions: in vivo
[3] = Half life in Sprague-Dawley rat at 10 mg/kg, ip administered as single dose by LC-MS/MS analysis; assay type: ADME, organism-based; conditions: in vivo
[4] = Cmax in Sprague-Dawley rat at 5 mg/kg, iv administered as single dose by LC-MS/MS analysis; assay type: ADME, organism-based; design: dose 5 mg/kg, route intravenous; conditions: in vivo
[5] = tested on: Staphylococcus aureus; assay: In vivo anti-virulence activity against Staphylococcus aureus Newman infected in BALB/c mouse model assessed as reduction in bacterial load in heart at 0.4 mg bid for 3.5 days administered orally 6 hrs post infection by serial dilution method relative to control; assay type: functional, organism-based
Method in brief: (§1)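 Mice got 3.1 × 10^7 CFU S. aureus Newman by retro-orbital injection. Oral compound was given b.i.d. for 3.5 d, starting 6 h after infection. […] Log10 CFU was counted per kidney and per heart.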

[6] = tested on: Staphylococcus aureus; assay: In vivo anti-virulence activity against Staphylococcus aureus Newman infected in BALB/c mouse model assessed as reduction in bacterial load in heart at 0.2 mg bid for 3.5 days administered orally 6 hrs post infection by serial dilution method relative to vancomycin; assay type: functional; design: scale not given: the % may be the effect or the level left; method in brief: as §1
[7] = Tmax in Sprague-Dawley rat at 10 mg/kg, po administered as single dose by LC-MS/MS analysis; assay type: ADME, organism-based; conditions: in vivo
[8] = tested on: Staphylococcus aureus; assay: In vivo anti-virulence activity against Staphylococcus aureus Newman infected in BALB/c mouse model assessed as reduction in bacterial load in heart at 0.1 mg bid for 3.5 days administered orally 6 hrs post infection by serial dilution method relative to vancomycin; assay type: functional; design: scale not given: the % may be the effect or the level left; method in brief: as §1
[9] = AUC (0 to infinity) in Sprague-Dawley rat at 5 mg/kg, iv administered as single dose by LC-MS/MS analysis; assay type: ADME, organism-based; design: dose 5 mg/kg, time infinity, route intravenous; conditions: in vivo
[10] = target: Cytochrome P450 2C8 (Homo sapiens, UniProt P10632); assay: Inhibition of CYP2C8 in human liver microsomes using paclitaxel as substrate upto 10 uM after 20 mins in presence of NADPH by LC-MS/MS analysis; assay type: ADME
Cytochrome P450 2C8, sequence (P10632 whole entry): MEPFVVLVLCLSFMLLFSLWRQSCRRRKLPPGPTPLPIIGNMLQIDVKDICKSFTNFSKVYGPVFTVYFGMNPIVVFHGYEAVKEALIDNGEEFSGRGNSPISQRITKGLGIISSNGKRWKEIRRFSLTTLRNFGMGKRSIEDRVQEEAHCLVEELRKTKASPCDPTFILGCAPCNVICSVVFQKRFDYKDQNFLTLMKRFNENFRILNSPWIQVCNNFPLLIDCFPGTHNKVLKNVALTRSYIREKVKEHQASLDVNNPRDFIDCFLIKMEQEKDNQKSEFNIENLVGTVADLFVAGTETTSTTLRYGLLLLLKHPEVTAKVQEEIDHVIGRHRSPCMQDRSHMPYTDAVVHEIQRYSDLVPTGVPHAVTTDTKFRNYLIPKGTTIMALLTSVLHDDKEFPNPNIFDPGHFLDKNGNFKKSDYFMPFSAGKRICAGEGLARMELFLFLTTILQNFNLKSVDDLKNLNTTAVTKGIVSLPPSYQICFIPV

[11] = Oral bioavailability in mouse at 10 mg/kg administered as single dose by LC-MS/MS analysis; assay type: ADME, organism-based; conditions: in vivo
[12] = AUC (0 to 24 hrs) in Sprague-Dawley rat at 10 mg/kg, ip administered as single dose by LC-MS/MS analysis; assay type: ADME, organism-based; design: dose 10 mg/kg, time < 24 hr, route intraperitoneal; conditions: in vivo
[13] = tested on: Staphylococcus aureus; assay: In vivo anti-virulence activity against methicillin-resistant Staphylococcus aureus LRSA202 infected in BALB/c mouse model assessed as reduction in bacterial load in kidney at 0.1 mg bid for 3.5 days administered intraperitoneally 6 hrs post infection by serial dilution method relative to control; assay type: functional, organism-based
Method in brief: (§2)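 Mice were infected by retro-orbital injection with LRSA56 (5.0 × 10^7 CFU) or LRSA202 (7.0 × 10^7 CFU). Compound was given intraperitoneally 6 h after infection. […] Log10 CFU was counted in kidneys and hearts, with groups compared by two-tailed Mann-Whitney test.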

[14] = tested on: Staphylococcus aureus; assay: In vivo anti-virulence activity against methicillin-resistant Staphylococcus aureus LRSA56 infected in BALB/c mouse model assessed as reduction in bacterial load in kidney at 0.1 mg bid for 3.5 days administered intraperitoneally 6 hrs post infection by serial dilution method relative to linezolid; assay type: functional; design: scale not given: the % may be the effect or the level left; method in brief: as §2
[15] = AUC (0 to infinity) in mouse at 2 mg/kg, iv administered as single dose by LC-MS/MS analysis; assay type: ADME, organism-based; design: dose 2 mg/kg, time infinity, route intravenous; conditions: in vivo
[16] = target: T1, 4,4'-diapophytoene desaturase (4,4'-diaponeurosporene-forming) (Staphylococcus aureus (strain USA300)) (UniProt Q2FDU6); conditions: Staphylococcus aureus LAC, 1 uM
T1 sequence (whole entry): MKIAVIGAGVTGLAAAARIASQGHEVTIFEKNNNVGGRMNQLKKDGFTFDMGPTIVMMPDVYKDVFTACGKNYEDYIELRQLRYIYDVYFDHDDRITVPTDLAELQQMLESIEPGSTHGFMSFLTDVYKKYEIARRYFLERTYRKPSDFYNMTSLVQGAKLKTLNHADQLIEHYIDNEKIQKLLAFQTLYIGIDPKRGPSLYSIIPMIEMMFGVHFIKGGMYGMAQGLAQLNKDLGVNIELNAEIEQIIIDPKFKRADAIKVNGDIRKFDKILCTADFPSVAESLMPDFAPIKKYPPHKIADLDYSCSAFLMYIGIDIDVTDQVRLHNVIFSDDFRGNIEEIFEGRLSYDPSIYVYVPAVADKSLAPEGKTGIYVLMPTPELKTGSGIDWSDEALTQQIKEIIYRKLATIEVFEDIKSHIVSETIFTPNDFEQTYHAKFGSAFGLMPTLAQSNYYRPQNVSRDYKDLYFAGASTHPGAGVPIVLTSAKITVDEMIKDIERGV

SMILES: CN(C/C=C/c1ccc(-c2ccccc2)cc1)Cc1coc2ccccc12.Cl
- Tmax [1]: 3 h
- Cmax [2]: 213 ng/mL
- half-life [3]: 7.61 h
- Cmax [4]: 4610 ng/mL
- Activity [5]: inactive
- Activity [6]: >55.3%
- Tmax [7]: 2 h
- Activity [8]: >55.3%
- AUC(0-inf) [9]: 2860 ng·h/mL
- IC50 [10]: > 10 µM
- bioavailability [11]: 83.8%
- AUC(0-t) at 24 h [12]: 975000 ng·h/mL
- Activity [13]: Active
- Activity [14]: >54.3%
- AUC(0-inf) [15]: 1090 ng·h/mL
- Survival [16]: 2.3%

Reference: ChEMBL document CHEMBL4024779, “Novel Terminal Bipheny-Based Diapophytoene Desaturases (CrtN) Inhibitors as Anti-MRSA/VISR/LRSA Agents with Reduced hERG Activity” (J Med Chem, 2018)
